# In ChEMBL document CHEMBL1148649, “Effect of various pyrimidines possessing the 1-[(2-hydroxy-1-(hydroxymethyl)ethoxy)methyl] moiety, able to mimic natural 2'-deoxyribose, on wild-type and mutant hepatitis B virus replication” (J Med Chem, 2006):
# Tested on: Hepatitis B virus
# Test: Antiviral activity against HBV M204I mutant transfected in B1 cell line
# Assay type: functional, organism-based
# Conditions: not given
# Outline: (§1)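 HepG2 human hepatoma cells stably transfected with mutant HBV genome: B1 line carries M204I, D88 line carries L180M/M204V. Culture, compound treatment and read-out are as for 2.2.15 cells. Intracellular viral DNA is measured by dot blot hybridization. EC50 is the concentration (µM) that reduces viral DNA to 50% of untreated infected controls.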
row,SMILES,EC50 [µM]
1,O=c1[nH]c(=O)n(COC(CO)CO)cc1Cl,20
2,Cc1c(Br)c(=O)[nH]c(=O)n1COC(CO)CO,32.4
3,Nc1ccn([C@@H]2CS[C@H](CO)O2)c(=O)n1 [LAMIVUDINE],> 44

# Tested on: Duck hepatitis B virus
# Test: Antiviral activity against duck HBV in primary duck hepatocytes at 10 ug/mL
# Assay type: functional
# Conditions: Hepatocyte
# Outline: (§2)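 Primary hepatocyte cultures from congenitally DHBV-infected ducks were exposed to compounds. Intracellular viral DNA was measured by dot blot hybridization. EC50 is the µM concentration that cuts viral DNA to 50% of untreated infected controls. The single-point value is % inhibition of viral DNA at 10 µg/mL against untreated infected controls.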
row,SMILES,inhibition at 10 µg/mL [%]
1,O=c1[nH]c(=O)n(COC(CO)CO)cc1Br,48
2,CCc1cn(COC(CO)CO)c(=O)[nH]c1=O,35
3,Nc1ccn(COC(CO)CO)c(=O)n1,0
4,O=c1[nH]c(=O)n(COC(CO)CO)cc1Cl,69
5,O=c1[nH]c(=O)n(COC(CO)CO)cc1F,24
6,O=c1[nH]c(=O)n(COC(CO)CO)cc1[N+](=O)[O-],45
7,Nc1cn(COC(CO)CO)c(=O)[nH]c1=O,37
8,O=c1[nH]c(=O)n(COC(CO)CO)cc1CCO,25
9,Nc1nc(=O)n(COC(CO)CO)cc1F,20
10,O=c1[nH]c(=O)n(COC(CO)CO)cc1/C=C/Br,75
11,COc1nc(=O)n(COC(CO)CO)cc1Br,45
12,O=c1[nH]c(=O)n(COC(CO)CO)cc1CO,0
13,O=c1cnn(COC(CO)CO)c(=O)[nH]1,41
14,Cc1nn(COC(CO)CO)c(=O)[nH]c1=O,45
15,Cc1cn(COC(CO)CO)c(=O)[nH]c1=O,45
16,Cc1c(I)c(=O)[nH]c(=O)n1COC(CO)CO [IODMETACYCLUR],44
17,Cc1c(Br)c(=O)[nH]c(=O)n1COC(CO)CO,73
18,O=c1ccn(COC(CO)CO)c(=O)[nH]1,0
19,Nc1ccn([C@@H]2CS[C@H](CO)O2)c(=O)n1 [LAMIVUDINE],96
20,Cc1cc(=O)[nH]c(=O)n1COC(CO)CO,27
21,Cc1nn(COC(CO)CO)c(=S)[nH]c1=O,25

# Tested on: Vero
# Test: Cytotoxicity against Vero cell line
# Assay type: functional
# Conditions: Chlorocebus sabaeus
# Outline: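 Vero cell viability was measured by MTT after 3 days of compound exposure. CC50 is the concentration giving 50% loss of viability versus untreated control. ">" marks values where 50% was not reached at the highest concentration tested.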
row,SMILES,CC50 [µM]
1,O=c1[nH]c(=O)n(COC(CO)CO)cc1Br,> 338
2,CCc1cn(COC(CO)CO)c(=O)[nH]c1=O,> 410
3,Nc1ccn(COC(CO)CO)c(=O)n1,> 465
4,O=c1[nH]c(=O)n(COC(CO)CO)cc1Cl,> 400
5,O=c1[nH]c(=O)n(COC(CO)CO)cc1F,> 427
6,O=c1[nH]c(=O)n(COC(CO)CO)cc1[N+](=O)[O-],> 383
7,Nc1cn(COC(CO)CO)c(=O)[nH]c1=O,> 432
8,O=c1[nH]c(=O)n(COC(CO)CO)cc1CCO,> 384
9,Nc1nc(=O)n(COC(CO)CO)cc1F,> 429
10,O=c1[nH]c(=O)n(COC(CO)CO)cc1/C=C/Br,> 311
11,COc1nc(=O)n(COC(CO)CO)cc1Br,> 323
12,O=c1[nH]c(=O)n(COC(CO)CO)cc1CO,> 406
13,O=c1cnn(COC(CO)CO)c(=O)[nH]1,> 460
14,Cc1nn(COC(CO)CO)c(=O)[nH]c1=O,> 432
15,Cc1cn(COC(CO)CO)c(=O)[nH]c1=O,> 434
16,Cc1c(I)c(=O)[nH]c(=O)n1COC(CO)CO [IODMETACYCLUR],> 280
17,Cc1c(Br)c(=O)[nH]c(=O)n1COC(CO)CO,> 324
18,O=c1ccn(COC(CO)CO)c(=O)[nH]1,> 462
19,Cc1cc(=O)[nH]c(=O)n1COC(CO)CO,> 434
20,Cc1nn(COC(CO)CO)c(=S)[nH]c1=O,> 404

# Tested on: Hepatitis B virus
# Test: Antiviral activity against HBV L180M/M204V mutant transfected in D88 cell line
# Assay type: functional, organism-based
# Conditions: not given
# Outline: as §1
row,SMILES,EC50 [µM]
1,O=c1[nH]c(=O)n(COC(CO)CO)cc1Cl,> 40
2,Cc1c(Br)c(=O)[nH]c(=O)n1COC(CO)CO,> 32.4

# Tested on: Hepatitis B virus
# Test: Antiviral activity against wild type HBV in human hepatoma 2.2.15 cells at 10 ug/mL
# Assay type: functional
# Conditions: HepG2 2.2.15
# Outline: (§3)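 HBV-transfected human 2.2.15 cells were treated with compounds. Intracellular HBV DNA was quantified by dot blot hybridization. EC50 is the µM concentration that reduces viral DNA to 50% of untreated infected controls. The fixed-dose value is % inhibition at 10 µg/mL against untreated infected controls. Lamivudine and abacavir served as references.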
row,SMILES,inhibition at 10 µg/mL [%]
1,O=c1[nH]c(=O)n(COC(CO)CO)cc1Br,40
2,CCc1cn(COC(CO)CO)c(=O)[nH]c1=O,30
3,Nc1ccn(COC(CO)CO)c(=O)n1,0
4,O=c1[nH]c(=O)n(COC(CO)CO)cc1Cl,60
5,O=c1[nH]c(=O)n(COC(CO)CO)cc1F,26
6,O=c1[nH]c(=O)n(COC(CO)CO)cc1[N+](=O)[O-],40
7,Nc1cn(COC(CO)CO)c(=O)[nH]c1=O,30
8,O=c1[nH]c(=O)n(COC(CO)CO)cc1CCO,28
9,Nc1nc(=O)n(COC(CO)CO)cc1F,0
10,O=c1[nH]c(=O)n(COC(CO)CO)cc1/C=C/Br,53
11,COc1nc(=O)n(COC(CO)CO)cc1Br,35
12,O=c1[nH]c(=O)n(COC(CO)CO)cc1CO,0
13,O=c1cnn(COC(CO)CO)c(=O)[nH]1,32
14,Cc1nn(COC(CO)CO)c(=O)[nH]c1=O,37
15,Cc1cn(COC(CO)CO)c(=O)[nH]c1=O,37
16,Cc1c(I)c(=O)[nH]c(=O)n1COC(CO)CO [IODMETACYCLUR],38
17,Cc1c(Br)c(=O)[nH]c(=O)n1COC(CO)CO,55
18,O=c1ccn(COC(CO)CO)c(=O)[nH]1,0
19,Nc1ccn([C@@H]2CS[C@H](CO)O2)c(=O)n1 [LAMIVUDINE],88
20,Cc1cc(=O)[nH]c(=O)n1COC(CO)CO,0
21,Cc1nn(COC(CO)CO)c(=S)[nH]c1=O,0

# Tested on: Hepatitis B virus
# Test: Antiviral activity against wild type HBV in human hepatoma 2.2.15 cells
# Assay type: functional, organism-based
# Conditions: HepG2 2.2.15
# Outline: as §3
row,SMILES,EC50 [µM]
1,O=c1[nH]c(=O)n(COC(CO)CO)cc1Br,> 33.8
2,CCc1cn(COC(CO)CO)c(=O)[nH]c1=O,> 41
3,O=c1[nH]c(=O)n(COC(CO)CO)cc1Cl,20
4,O=c1[nH]c(=O)n(COC(CO)CO)cc1F,> 42.7
5,O=c1[nH]c(=O)n(COC(CO)CO)cc1[N+](=O)[O-],> 38.3
6,Nc1cn(COC(CO)CO)c(=O)[nH]c1=O,> 43.2
7,O=c1[nH]c(=O)n(COC(CO)CO)cc1CCO,> 38.4
8,O=c1[nH]c(=O)n(COC(CO)CO)cc1/C=C/Br,30
9,COc1nc(=O)n(COC(CO)CO)cc1Br,> 32.3
10,O=c1cnn(COC(CO)CO)c(=O)[nH]1,> 46
11,Cc1nn(COC(CO)CO)c(=O)[nH]c1=O,> 43.2
12,Cc1cn(COC(CO)CO)c(=O)[nH]c1=O,> 43.4
13,Cc1c(I)c(=O)[nH]c(=O)n1COC(CO)CO [IODMETACYCLUR],> 28
14,Cc1c(Br)c(=O)[nH]c(=O)n1COC(CO)CO,32.4

# Tested on: Hepatitis C virus
# Test: Antiviral activity against hepatitis C virus
# Assay type: functional, organism-based, Hepacivirus hominis
# Conditions: not given
row,SMILES,EC50 [µM]
1,Nc1nc(=O)n(COC(CO)CO)cc1F,132

# Tested on: HepG2
# Test: Cytotoxicity against human HepG2 cell line
# Assay type: functional
# Conditions: not given
# Outline: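 HepG2 cells were exposed to compounds for 3 days and viability was measured. CC50 is the concentration lowering viability by 50% versus untreated control. ">" means 50% was not reached at the highest concentration tested.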
row,SMILES,CC50 [µM]
1,O=c1[nH]c(=O)n(COC(CO)CO)cc1Br,> 338
2,CCc1cn(COC(CO)CO)c(=O)[nH]c1=O,> 410
3,Nc1ccn(COC(CO)CO)c(=O)n1,> 465
4,O=c1[nH]c(=O)n(COC(CO)CO)cc1Cl,> 400
5,O=c1[nH]c(=O)n(COC(CO)CO)cc1F,> 427
6,O=c1[nH]c(=O)n(COC(CO)CO)cc1[N+](=O)[O-],> 383
7,Nc1cn(COC(CO)CO)c(=O)[nH]c1=O,> 432
8,O=c1[nH]c(=O)n(COC(CO)CO)cc1CCO,> 384
9,Nc1nc(=O)n(COC(CO)CO)cc1F,> 429
10,O=c1[nH]c(=O)n(COC(CO)CO)cc1/C=C/Br,> 311
11,COc1nc(=O)n(COC(CO)CO)cc1Br,> 323
12,O=c1[nH]c(=O)n(COC(CO)CO)cc1CO,> 406
13,O=c1cnn(COC(CO)CO)c(=O)[nH]1,> 460
14,Cc1nn(COC(CO)CO)c(=O)[nH]c1=O,> 432
15,Cc1cn(COC(CO)CO)c(=O)[nH]c1=O,> 434
16,Cc1c(I)c(=O)[nH]c(=O)n1COC(CO)CO [IODMETACYCLUR],> 280
17,Cc1c(Br)c(=O)[nH]c(=O)n1COC(CO)CO,> 324
18,O=c1ccn(COC(CO)CO)c(=O)[nH]1,> 462
19,Cc1cc(=O)[nH]c(=O)n1COC(CO)CO,> 434
20,Cc1nn(COC(CO)CO)c(=S)[nH]c1=O,> 404

# Tested on: Hepatitis B virus
# Test: Antiviral activity against HBV M204I mutant transfected in B1 cell line at 10 ug/mL
# Assay type: functional
# Conditions: not given
# Outline: (§4)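 Mutant-HBV-transfected HepG2 lines: B1 carries M204I, D88 carries L180M/M204V. Cells are exposed to compound at 10 µg/mL. Intracellular viral DNA is quantified by dot blot hybridization. Results are given as percent inhibition of viral DNA relative to untreated infected controls.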
row,SMILES,inhibition at 10 µg/mL [%]
1,O=c1[nH]c(=O)n(COC(CO)CO)cc1Cl,56
2,Cc1c(Br)c(=O)[nH]c(=O)n1COC(CO)CO,51
3,Nc1nc(NC2CC2)c2ncn([C@H]3C=C[C@@H](CO)C3)c2n1 [ABACAVIR],80
4,Nc1ccn([C@@H]2CS[C@H](CO)O2)c(=O)n1 [LAMIVUDINE],45

# Tested on: Hepatitis B virus
# Test: Antiviral activity against HBV L180M/M204V mutant transfected in D88 cell line at 10 ug/mL
# Assay type: functional
# Conditions: not given
# Outline: as §4
row,SMILES,inhibition at 10 µg/mL [%]
1,O=c1[nH]c(=O)n(COC(CO)CO)cc1Cl,40
2,Cc1c(Br)c(=O)[nH]c(=O)n1COC(CO)CO,30
3,Nc1nc(NC2CC2)c2ncn([C@H]3C=C[C@@H](CO)C3)c2n1 [ABACAVIR],72
4,Nc1ccn([C@@H]2CS[C@H](CO)O2)c(=O)n1 [LAMIVUDINE],30

# Tested on: Duck hepatitis B virus
# Test: Antiviral activity against duck HBV in primary duck hepatocytes
# Assay type: functional, organism-based
# Conditions: Hepatocyte
# Outline: as §2
row,SMILES,EC50 [µM]
1,O=c1[nH]c(=O)n(COC(CO)CO)cc1Br,> 33.8
2,CCc1cn(COC(CO)CO)c(=O)[nH]c1=O,> 41
3,O=c1[nH]c(=O)n(COC(CO)CO)cc1Cl,4
4,O=c1[nH]c(=O)n(COC(CO)CO)cc1F,> 42.7
5,O=c1[nH]c(=O)n(COC(CO)CO)cc1[N+](=O)[O-],> 38.3
6,Nc1cn(COC(CO)CO)c(=O)[nH]c1=O,> 43.2
7,O=c1[nH]c(=O)n(COC(CO)CO)cc1CCO,> 38.4
8,Nc1nc(=O)n(COC(CO)CO)cc1F,> 42.9
9,O=c1[nH]c(=O)n(COC(CO)CO)cc1/C=C/Br,3
10,COc1nc(=O)n(COC(CO)CO)cc1Br,> 32.3
11,O=c1cnn(COC(CO)CO)c(=O)[nH]1,> 46
12,Cc1nn(COC(CO)CO)c(=O)[nH]c1=O,> 43.2
13,Cc1cn(COC(CO)CO)c(=O)[nH]c1=O,> 43.4
14,Cc1c(I)c(=O)[nH]c(=O)n1COC(CO)CO [IODMETACYCLUR],> 28
15,Cc1c(Br)c(=O)[nH]c(=O)n1COC(CO)CO,16.2
16,Cc1cc(=O)[nH]c(=O)n1COC(CO)CO,> 43.4
17,Cc1nn(COC(CO)CO)c(=S)[nH]c1=O,> 40.4
